Assay results: ChEMBL document CHEMBL1275592, “AmpN-AmpG operon is essential for expression of L1 and L2 beta-lactamases in Stenotrophomonas maltophilia” (2010)
≈ marks a conversion by molar mass, not a printed value.

Assays:
Format in all cases: functional
[1] = system: Stenotrophomonas maltophilia; assay: Antimicrobial activity against ampN deficient Stenotrophomonas maltophilia KJ harboring ampG with xylE-Gmomega cassette insertion by agar dilution method
In short: (§1)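 MICs were determined in triplicate by standard 2-fold serial agar dilution, following CLSI guidelines.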

[2] = system: Stenotrophomonas maltophilia; assay: Antimicrobial activity against Stenotrophomonas maltophilia KJ harboring pRK415 plasmid by agar dilution method; in short: as §1
[3] = system: Stenotrophomonas maltophilia; assay: Antimicrobial activity against Stenotrophomonas maltophilia KJ harboring pRK-NG plasmid by agar dilution method; in short: as §1
[4] = system: Stenotrophomonas maltophilia; assay: Antimicrobial activity against Stenotrophomonas maltophilia KJ by agar dilution method; in short: as §1
[5] = system: Stenotrophomonas maltophilia; assay: Antimicrobial activity against Stenotrophomonas maltophilia KJN2 harboring pRK-EcG plasmid and ampN with xylE-Gmomega cassette insertion by agar dilution method; in short: as §1
[6] = system: Stenotrophomonas maltophilia; assay: Antimicrobial activity against ampN deficient Stenotrophomonas maltophilia KJ by agar dilution method; in short: as §1
[7] = system: Stenotrophomonas maltophilia; assay: Antimicrobial activity against Stenotrophomonas maltophilia KJN2 harboring pRK-G plasmid and ampN with xylE-Gmomega cassette insertion by agar dilution method; in short: as §1
[8] = system: Stenotrophomonas maltophilia; assay: Antimicrobial activity against Stenotrophomonas maltophilia KJN1 harboring ampN with xylE-Gmomega cassette insertion by agar dilution method; in short: as §1
[9] = system: Stenotrophomonas maltophilia; assay: Antimicrobial activity against Stenotrophomonas maltophilia KJN2 harboring pRK-NG plasmid and ampN with xylE-Gmomega cassette insertion by agar dilution method; in short: as §1
[10] = system: Stenotrophomonas maltophilia; assay: Antimicrobial activity against Stenotrophomonas maltophilia KJN2 harboring pRK415 plasmid and ampN with xylE-Gmomega cassette insertion by agar dilution method; in short: as §1
[11] = system: Stenotrophomonas maltophilia; assay: Antimicrobial activity against Stenotrophomonas maltophilia KJG harboring ampG with xylE-Gmomega cassette insertion by agar dilution method; in short: as §1
[12] = system: Stenotrophomonas maltophilia; assay: Antimicrobial activity against Stenotrophomonas maltophilia KJN2 harboring ampN with xylE-Gmomega cassette insertion by agar dilution method; in short: as §1
[13] = system: Stenotrophomonas maltophilia; assay: Antimicrobial activity against Stenotrophomonas maltophilia KJG harboring ampG with xylE-Gmomega cassette insertion by Etest
In short: (§2)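 Imipenem and meropenem MICs were read from Etest strips, following the manufacturer's instructions.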

[14] = system: Stenotrophomonas maltophilia; assay: Antimicrobial activity against Stenotrophomonas maltophilia KJN1 harboring ampN with xylE-Gmomega cassette insertion by Etest; in short: as §2
[15] = system: Stenotrophomonas maltophilia; assay: Antimicrobial activity against Stenotrophomonas maltophilia KJN2 harboring pRK-EcG plasmid and ampN with xylE-Gmomega cassette insertion by Etest; in short: as §2
[16] = system: Stenotrophomonas maltophilia; assay: Antimicrobial activity against Stenotrophomonas maltophilia KJN2 harboring pRK-NG plasmid and ampN with xylE-Gmomega cassette insertion by Etest; in short: as §2
[17] = system: Stenotrophomonas maltophilia; assay: Antimicrobial activity against Stenotrophomonas maltophilia KJN2 harboring pRK-G plasmid and ampN with xylE-Gmomega cassette insertion by Etest; in short: as §2
[18] = system: Stenotrophomonas maltophilia; assay: Antimicrobial activity against Stenotrophomonas maltophilia KJN2 harboring ampN with xylE-Gmomega cassette insertion by Etest; in short: as §2
[19] = system: Stenotrophomonas maltophilia; assay: Antimicrobial activity against Stenotrophomonas maltophilia KJ by Etest; in short: as §2
[20] = system: Stenotrophomonas maltophilia; assay: Antimicrobial activity against ampN deficient Stenotrophomonas maltophilia KJ harboring ampG with xylE-Gmomega cassette insertion by Etest; in short: as §2
[21] = system: Stenotrophomonas maltophilia; assay: Antimicrobial activity against Stenotrophomonas maltophilia KJN2 harboring pRK415 plasmid and ampN with xylE-Gmomega cassette insertion by Etest; in short: as §2
[22] = system: Stenotrophomonas maltophilia; assay: Antimicrobial activity against ampN deficient Stenotrophomonas maltophilia KJ by Etest; in short: as §2

SMILES: C[C@H]1[C@H](NC(=O)/C(=N\OC(C)(C)C(=O)O)c2csc(N)n2)C(=O)N1S(=O)(=O)O [AZTREONAM]
- MIC [1]: 16 µg/mL (≈ 36.7 µM)
- MIC [2]: > 1020 µg/mL
- MIC [3]: > 1020 µg/mL
- MIC [4]: > 1020 µg/mL
- MIC [5]: > 1020 µg/mL
- MIC [6]: 32 µg/mL (≈ 73.5 µM)
- MIC [7]: 32 µg/mL (≈ 73.5 µM)
- MIC [8]: 32 µg/mL (≈ 73.5 µM)
- MIC [9]: > 1020 µg/mL
- MIC [10]: 16 µg/mL (≈ 36.7 µM)
- MIC [11]: 16 µg/mL (≈ 36.7 µM)
- MIC [12]: 16 µg/mL (≈ 36.7 µM)

SMILES: C[C@@H](O)[C@H]1C(=O)N2C(C(=O)O)=C(S[C@@H]3CN[C@H](C(=O)N(C)C)C3)[C@H](C)[C@H]12 [MEROPENEM]
- MIC [13]: 0.38 µg/mL (≈ 0.991 µM)
- MIC [14]: 0.5 µg/mL (≈ 1.3 µM)
- MIC [15]: > 32 µg/mL
- MIC [16]: > 32 µg/mL
- MIC [17]: 0.75 µg/mL (≈ 1.96 µM)
- MIC [18]: 0.38 µg/mL (≈ 0.991 µM)
- MIC [19]: > 32 µg/mL
- MIC [20]: 0.38 µg/mL (≈ 0.991 µM)
- MIC [21]: 0.5 µg/mL (≈ 1.3 µM)
- MIC [22]: 0.38 µg/mL (≈ 0.991 µM)
